High-throughput results deposited in PubChem BioAssay by several laboratories.
G6PDH counter = inhibits Leuconostoc G6PDH, flagging false hits in G6PDH-based assays; Purified L. mesenteroides G6PDH, diaphorase/resazurin coupled fluorescence, 45 min; AID 1020; actives 0.12% (n = 200,000); inhibition, % at 5 µM
PfG6PD inh = PfG6PD (Plasmodium falciparum) enzyme inhibition; PfGluPho enzyme, NADPH resazurin-diaphorase fluorescence; inhibition, % at 20 µM; actives 0.78% (n = 350,000);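 active = inhibition reaching at least a set limit at 20 µM in the primary screen, cut at about 59% in these data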;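 note: 0% = DMSO wells with substrate and 100% = DMSO wells lacking glucose-6-phosphate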
Diaphorase act = diaphorase activation or chemical reduction counter-screen. AID 1229. Diaphorase/resazurin coupled assay, resorufin fluorescence, 16 min; stronger effect = higher value; 1 = vehicle wells, 0 = NADH-free wells. activation factor at 20 µM. actives 0.005% (n = 190,000);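 active = diaphorase activity raised at least twofold by the compound at 20 µM; inactive = activation factor below 2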
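Material: Purified diaphorase enzyme from Clostridium kluyveri | Buffer or medium: 50 mM HEPES pH 7.4 with 4.542 mM MgCl2, 0.005% Tween 20 | Times: 16 min enzyme reaction, ambient temperature | Signal: Red resorufin fluorescence at 544/590 nm excitation/emission | Measure: Increased resorufin signal from activators or reducing compounds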
DTT redox prof = compounds producing H2O2 with reducing agent – biochemical, NIH compound library profiling, artefact control for MLSCN library redox annotation, primary screen; DTT-dependent redox cycling H2O2, phenol red/HRP absorbance; 100% = 100 µM peroxide control, 0% = buffer; activation, % at 10 µM; actives 0.03% (n = 200,000);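 active = activation of at least 50% relative to the plate's high and low controls in the primary single-dose screen; inactive = activation below 50%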;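 note: compound incubated with DTT at 0.8 mM final as the reducing agent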
L major viab = Leishmania major promastigote growth inhibition; Leishmania major promastigotes, resazurin fluorescence viability; inhibition, % at 10 µM; actives 9% (n = 200,000); AID 1063;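 note: promastigotes grown with compound for 44 hours at 28 °C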
Diaphorase inh = diaphorase inhibition or chemical oxidation counter-screen; actives 0.69% (n = 190,000); diaphorase resazurin-to-resorufin fluorescence, NADH, 16 min; bacterial (C. kluyveri) enzyme, not human; inhibition, % at 20 µM;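 active = primary screen inhibition at 20 µM above a set limit, cut at about 50% in these data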;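 note: plate controls were DMSO with full reaction for no effect and wells lacking NADH for full effect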
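System: Bacterial diaphorase enzyme (C. kluyveri) | Incubation: 16-min room-temperature incubation before reading | Benchmarks: No-NADH positive control and DMSO neutral control | Measured by: Resorufin fluorescence 544/590 nm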
An asterisk follows results filed as active; nt = no result given. This excerpt belongs to a sample that is enriched for hits. Cut-off read from the data, not from the text of the source, unless noted: active = inhibition above about 50%; inactive = the rest.

SMILES | G6PDH counter | PfG6PD inh | Diaphorase act | DTT redox prof | L major viab | Diaphorase inh
O=C(c1ccco1)N(Cc1ccc2c(c1)OCO2)Cc1cc2cc3c(cc2[nH]c1=O)OCO3 | nt | -11.1 | nt | nt | nt | nt
COc1cc(NC(=O)C2=C(N3CCOCC3)/C(=C\c3ccc(N(C)C)cc3)CCC2)cc(OC)c1OC | -2.2 | 8.1 | 0.7 | -0.1 | 98.0* | 27.7
Cc1ccc(C(=O)CC(=O)c2cccc(F)c2)c(O)c1 | 0.5 | -17.9 | 0.9 | 0.0 | 97.3* | 8.5
O=C(CSc1nc2ccccc2o1)N/N=C/c1ccco1 | nt | 24.3 | nt | nt | nt | nt
CCc1ccc(Nc2nnc(SCC(=O)Nc3cccnc3Cl)s2)cc1 | -24.8 | -0.6 | 0.9 | -0.3 | 90.1* | 14.9
CC(C)(C)C1CCC(=NNC(=O)CN(c2ccccc2)S(=O)(=O)c2ccccc2[N+](=O)[O-])CC1 (stereo not given) | 3.9 | -10.0 | 1 | 2.8 | -4.3 | 0.6
Cc1ccc(-c2ccc(/C=N\NC(=O)c3cc4c(ccc5ccccc54)o3)o2)cc1[N+](=O)[O-] | 1.0 | -2.1 | 1 | -3.8 | -0.3 | -4.5
O=[N+]([O-])c1ccc(N/N=C/c2ccc[nH]2)cc1 | 8.5 | 81.0* | 0.7 | 0.4 | 29.5 | 27.1
CCN(CC)Cc1cc(NC2=NS(=O)(=O)c3ccccc32)ccc1OC(=O)C(C)C | 14.0 | -8.2 | 0.9 | 0.1 | 99.0* | 6.9
COc1ccc(CCNC(=O)CSc2nc(=O)[nH]c3c2CCC3)cc1OC | nt | -3.6 | nt | nt | nt | nt
CCN(CC(=O)Nc1ccc(OC)cc1)C(=O)Cc1ccc(OC)c(S(=O)(=O)N2CCOCC2)c1 | nt | -8.3 | nt | nt | nt | nt
COc1ccc(Cl)cc1S(=O)(=O)Nc1ccc2c(c1)n(C)c(=O)n2C | nt | 6.7 | nt | nt | nt | nt
COc1ccc(N2CCN(C(=O)CCCN3C(=O)c4cccc5cccc(c45)C3=O)CC2)cc1 | -2.6 | 11.6 | 1 | -4.1 | 98.4* | 2.3
C#CCn1c(S(=O)(=O)Cc2ccc(F)cc2)nc(-c2ccccc2)c1-c1ccccc1 | -11.9 | 13.1 | 0.8 | -9.1 | 95.6* | 20.7
O=C(Nc1nc(-c2ccccc2)c(C(=O)c2ccccc2)s1)c1ccc(S(=O)(=O)N2CCCC2)cc1 | -32.9 | -34.9 | 0.7 | 0.5 | 29.1 | 25.7
O=C(COc1ccccc1F)NCC(c1ccc(F)cc1)N1CCOCC1 (stereo not given) | nt | -0.3 | nt | nt | nt | nt
Clc1cccc(-c2cc3nc4c(c(N5CCN(c6cnccn6)CC5)n3n2)CCCC4)c1 | 5.5 | 11.8 | 0.8 | 0.2 | 61.6* | 21.3
C[C@H]1CN([C@@H](C)CO)S(=O)(=O)c2ccc(Br)cc2O[C@H]1CN(C)S(=O)(=O)c1ccccc1 | nt | 7.1 | nt | nt | nt | nt
C/C(=N\NC(=O)Nc1ccccc1)c1ccc2ccccc2c1 | -17.3 | 1.4 | 0.9 | 0.7 | -1.2 | 10.5
Cc1cc(NCCCn2ccnc2)n2nc(C)c(-c3ccccc3)c2n1 | 2.4 | 3.1 | 1 | 0.4 | 14.0 | 1.3
CCOc1ccccc1N1CCN(C(=O)c2c(-c3ccccc3Cl)noc2C)CC1 | 7.7 | 10.2 | 0.9 | -0.3 | 71.5* | 5.9
COCCn1c(=NC(=O)c2ccc(S(=O)(=O)N3CCCc4ccccc43)cc2)sc2cc(S(C)(=O)=O)ccc21 | -7.9 | -3.1 | 0.9 | 0.3 | 99.9* | 10.2
CC(C)(C)C(=O)/C=c1\[nH]c(=O)/c(=C\c2ccc(C#N)cc2)s1 | -2.5 | -22.2 | 0.9 | 0.3 | 60.2* | 9.6
N#CC1=C(N)N(c2ncn[nH]2)C2=C(C(=O)CCC2)C1c1ccc(F)cc1 (stereo not given) | -2.8 | -19.6 | 0.7 | -0.2 | -3.1 | 25.5
C/C(CCC1CC(C)OC1=O)=N/Nc1nc(-c2ccccc2)cs1 (stereo not given) | 2.6 | 33.2 | 0.9 | -0.1 | 76.2* | 11.9
SMILES | G6PDH counter | PfG6PD inh | Diaphorase act | DTT redox prof | L major viab | Diaphorase inh
Cc1ccc(N(CC(=O)NCCSc2ccccn2)S(C)(=O)=O)cc1 | 9.8 | 3.6 | 0.7 | -1.6 | -0.1 | 30.0
C=CCn1c(=O)/c(=C/c2ccc(F)cc2)s/c1=C(\C#N)c1nnc2n1CCCCC2 | -2.1 | 5.8 | 0.9 | 1.5 | 61.1* | 12.2
CCc1ccc(C(=O)NNc2ccc(F)cc2F)cc1 | nt | 34.6 | nt | nt | nt | nt
O=C(CNc1ccc2ccccc2c1)N/N=C/c1ccc(C(=O)O)cc1 | 5.1 | -6.4 | 0.4 | 0.0 | -8.6 | 59.4*
O=C(NC1CCCCC1)C(c1cccs1)N(C(=O)Cc1c[nH]c2ccccc12)c1ccc(F)cc1 (stereo not given) | 7.1 | 3.3 | 0.7 | -5.0 | 74.7* | 26.6
COc1ccc(CC2(CO)CCN(Cc3cccc(OC)c3OC)CC2)cc1 | 7.4 | -6.4 | 0.9 | -0.2 | 5.4 | 12.5
Cc1cc(C)c(OCC(=O)Nc2nc(-c3ccccn3)cs2)c(C)c1 | 1.4 | -2.3 | 0.9 | -0.7 | 86.6* | 10.1
Cc1ccc(S(=O)(=O)N(C)C)cc1NC(=O)C1CCCCC1 | nt | -1.6 | nt | nt | nt | nt
